What all share (type): functional
For test [1], the system named is Leishmania tropica. Put plainly: Growth inhibition of MDR (DNM-R150) L. Tropica line at 15 uM concentration. An outline of the steps:
(§1)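 Daunomycin-resistant (DNM-R150) promastigotes, log phase, 3 × 10⁵ cells per well, co-exposed to 150 μM DNM plus sesquiterpene (DMSO stock diluted in medium; final DMSO ≤0.3%). Incubated 72 h at 28 °C in RPMI 1640-modified medium with 20% heat-inactivated FBS. MTT added for 4 h, formazan dissolved in 20% SDS, A540 read. %GI calculated relative to control cells given the same DNM without modulator.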

Test [2] has as its system Leishmania tropica. Put plainly: Growth inhibition of MDR (DNM-R150) L. Tropica line at 30 uM concentration. Summed up:
as §1

Test [3] has as its system Leishmania tropica. Briefly: Growth inhibition of MDR (DNM-R150) L. Tropica line at 7.5 uM concentration. An outline of the steps: as §1
The test system of test [4] is Leishmania tropica. Put plainly: Growth inhibition of wild type L. Tropica parasite at 15 uM concentration. Summed up:
(§2)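 Intrinsic toxicity assay on wild-type LRC clone promastigotes, log phase, 3 × 10⁵ cells per well, exposed to sesquiterpene without DNM (DMSO stock diluted in medium; final DMSO ≤0.3%). Incubated 72 h at 28 °C in RPMI 1640-modified medium with 20% FBS. Viability read by MTT (4 h, SDS solubilization, 540 nm). Survival is absorbance ratio to untreated control, expressed as %GI.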

Test [5] has as its system Leishmania tropica. Briefly: Growth inhibition of wild type L. Tropica parasite at 30 uM concentration. An outline of the steps: as §2
For test [6], the system named is Leishmania tropica. Put plainly: Growth inhibition of wild type L. Tropica parasite at 7.5 uM concentration. An outline of the steps:
as §2

As for `CC(=O)O[C@@H]1[C@H](OC(=O)c2ccccc2)[C@@]2(C)[C@@H](OC(=O)c3ccccc3)CC3[C@@H](OC(C)=O)C2(OC3(C)C)[C@@](C)(O)[C@H]1OC(=O)c1cccnc1` (some centres undefined), the inhibition in the test with Leishmania tropica [1] came to 30.7%; with Leishmania tropica [2], 69.5%; in the test with Leishmania tropica [3], 10%; with Leishmania tropica [4], 0.7%; in the test on Leishmania tropica [5] it was 3.7%; in the test with Leishmania tropica [6], 2.2%.

Turning to `CC(=O)O[C@@H]1[C@H](OC(=O)/C=C/c2ccccc2)[C@@]2(C)[C@@H](OC(=O)c3ccccc3)CC3CC2(OC3(C)C)[C@@](C)(O)[C@H]1OC(=O)c1cccnc1` (some centres undefined), the inhibition was 90.3% with Leishmania tropica [1]; 94.7% in the test on Leishmania tropica [2]; 82% in the test on Leishmania tropica [3]; 3.7% with Leishmania tropica [4]; 7.5% in the test with Leishmania tropica [5]; 2.5% in the test on Leishmania tropica [6].

`CC(=O)O[C@@H]1[C@H](OC(=O)c2cccnc2)[C@@]2(C)[C@@H](OC(=O)c3ccccc3)[C@@H](OC(C)=O)C3CC2(OC3(C)C)[C@@](C)(O)[C@H]1OC(=O)c1ccccc1` (some centres undefined): the inhibition in the test with Leishmania tropica [1] is 44%; in the test with Leishmania tropica [2] it was 69.7%; in the test on Leishmania tropica [3], 21.4%; with Leishmania tropica [4], 12.9%; with Leishmania tropica [5], 19.7%; with Leishmania tropica [6], 0%.

With `CC(=O)O[C@@H]1[C@H](OC(=O)c2ccccc2)[C@@]2(C)[C@@H](OC(=O)/C=C/c3ccccc3)C[C@H]3[C@@H](OC(C)=O)[C@]2(OC3(C)C)[C@@](C)(O)[C@H]1OC(=O)c1cccnc1`, the inhibition is 13.5% in the test with Leishmania tropica [1]; 45% in the test with Leishmania tropica [2]; 7.3% in the test on Leishmania tropica [3]; 1.5% with Leishmania tropica [4]; 1.9% in the test with Leishmania tropica [5]; 1.5% with Leishmania tropica [6].

`CC(=O)O[C@@H]1[C@H](OC(=O)c2cccnc2)[C@@]2(C)[C@@H](OC(=O)c3ccccc3)[C@@H](OC(=O)c3ccccc3)C3CC2(OC3(C)C)[C@@](C)(O)[C@H]1OC(C)=O` (some centres undefined): the inhibition was found to be 54% in the test with Leishmania tropica [1]; 89% with Leishmania tropica [2]; 23.9% with Leishmania tropica [3]; 6% with Leishmania tropica [4]; 11% in the test with Leishmania tropica [5]; 0.5% in the test with Leishmania tropica [6].

For the molecule `CC(=O)O[C@@H]1[C@H](OC(=O)c2ccccc2)[C@@]2(C)[C@@H](OC(=O)c3ccccc3)[C@@H](OC(C)=O)C3CC2(OC3(C)C)[C@@](C)(O)[C@H]1OC(C)=O` (some centres undefined), the inhibition with Leishmania tropica [1] amounted to 65%; in the test with Leishmania tropica [2], 90%; with Leishmania tropica [3], 39%; in the test with Leishmania tropica [4], 14.4%; in the test on Leishmania tropica [5], 23%; in the test on Leishmania tropica [6] it was 1.7%.

Turning to `CC(=O)O[C@@H]1C2[C@H](OC(C)=O)[C@H](OC(=O)c3ccccc3)[C@]3(C)[C@@H](OC(=O)c4ccccc4)[C@H](OC(=O)c4cccnc4)C[C@@H](C)C13OC2(C)C` (some centres undefined), the inhibition in the test with Leishmania tropica [1] turned out to be 79.3%; in the test with Leishmania tropica [2], 94.5%; in the test on Leishmania tropica [3], 42.2%; in the test with Leishmania tropica [4] it was 13%; in the test on Leishmania tropica [5], 13.3%; in the test with Leishmania tropica [6], 1.7%.

Regarding `CC(=O)O[C@H]1C[C@](C)(O)C23CC(C[C@H](OC(=O)/C=C/c4ccccc4)[C@]2(C)[C@H]1OC(=O)c1ccccc1)C(C)(C)O3` (some centres undefined), the inhibition in the test with Leishmania tropica [1] was 92.8%; in the test with Leishmania tropica [2], 94.3%; in the test with Leishmania tropica [3], 88.2%; in the test with Leishmania tropica [4] it was 7.3%; with Leishmania tropica [5] it was 7.5%; in the test with Leishmania tropica [6], 0%.

Consider `CC(=O)O[C@@H]1C2[C@H](OC(C)=O)[C@H](OC(=O)c3ccccc3)[C@]3(C)[C@@H](OC(=O)c4ccccc4)[C@H](OC(=O)c4ccccc4)C[C@](C)(O)C13OC2(C)C` (some centres undefined), for which the inhibition with Leishmania tropica [1] came to 82.2%; with Leishmania tropica [2], 92%; with Leishmania tropica [3] it was 60.3%; in the test with Leishmania tropica [4] it was 19.7%; in the test with Leishmania tropica [5], 16.2%; with Leishmania tropica [6] it was 9.7%.

Consider `CC(=O)O[C@H]1C[C@](C)(O)C23CC(C[C@H](OC(=O)c4ccccc4)[C@]2(C)[C@H]1OC(=O)c1ccccc1)C(C)(C)O3` (some centres undefined), for which the inhibition with Leishmania tropica [1] stood at 89.7%; in the test on Leishmania tropica [2], 94%; in the test on Leishmania tropica [3], 82%; with Leishmania tropica [4], 4.1%; in the test on Leishmania tropica [5], 13.3%; in the test on Leishmania tropica [6], 5.3%.

Consider `CC(=O)O[C@H]1[C@H](O)[C@@H](C)C23OC(C)(C)C(C[C@H](OC(=O)c4ccccc4)[C@]2(C)[C@H]1OC(=O)c1ccccc1)[C@H]3OC(C)=O` (some centres undefined), for which the inhibition came to 54% with Leishmania tropica [1]; 77.5% with Leishmania tropica [2]; 32% in the test with Leishmania tropica [3]; 3.5% in the test on Leishmania tropica [4]; 11.7% in the test with Leishmania tropica [5]; 0% in the test on Leishmania tropica [6].

With `CC(=O)OC[C@]12[C@@H](OC(=O)c3ccccc3)CC3[C@@H](OC(=O)c4ccccc4)C1(OC3(C)C)[C@H](C)C[C@@H](OC(=O)c1cccnc1)[C@@H]2OC(C)=O` (some centres undefined), the inhibition with Leishmania tropica [1] was found to be 87.9%; with Leishmania tropica [2], 93.7%; in the test on Leishmania tropica [3], 83.7%; in the test on Leishmania tropica [4] it was 27.5%; in the test on Leishmania tropica [5], 35%; in the test on Leishmania tropica [6], 11.5%.

As for `CC(=O)OC[C@]12[C@@H](OC(=O)c3ccccc3)CC3[C@@H](OC(=O)c4ccccc4)C1(OC3(C)C)[C@@](C)(O)C[C@@H](OC(=O)c1cccnc1)[C@@H]2OC(C)=O` (some centres undefined), the inhibition amounted to 91.3% in the test with Leishmania tropica [1]; 94.8% with Leishmania tropica [2]; 80.7% in the test with Leishmania tropica [3]; 25.8% in the test with Leishmania tropica [4]; 45% in the test with Leishmania tropica [5]; 8.2% in the test on Leishmania tropica [6].

Consider `CC(=O)O[C@@H]1[C@H](OC(=O)c2ccccc2)[C@@]2(C)[C@@H](OC(=O)c3ccccc3)[C@@H](OC(=O)c3ccccc3)C3CC2(OC3(C)C)[C@@](C)(O)[C@H]1OC(C)=O` (some centres undefined), for which the inhibition in the test with Leishmania tropica [1] was determined as 79%; in the test on Leishmania tropica [2], 93%; with Leishmania tropica [3], 48.7%; in the test with Leishmania tropica [4], 15.8%; in the test with Leishmania tropica [5] it was 20.5%; in the test with Leishmania tropica [6] it was 0.5%.

The term inhibition denotes the drop in the measured response relative to a control, in per cent. Lower therefore signals a weak effect.
